Data on one molecule can be found in ChEMBL document CHEMBL3098117, “Identification and optimization of an aminoalcohol-carbazole series with antimalarial properties” (ACS Med Chem Lett, 2013).

Each structure is given as a SMILES string. Activity calls are given as the source filed them. No cut-off for these calls is given here.

The nature of data set [1]: Terminal half life in NMRI mouse at 5 mg/kg, po by LC-MS/MS analysis. Type of data set: ADME, organism-based. Details: dose 5 mg/kg, route oral. To be noted: in vivo, read-out: beta t1/2 (converted).
In data set [2] the test system is Plasmodium falciparum. Description: Antimalarial activity against chloroquine, pyrimethamine, cycloguanil-resistant Plasmodium falciparum 7G8. Type of data set: functional, organism-based.
Data set [3] has as its system Plasmodium berghei. Briefly: Antimalarial activity against Plasmodium berghei ANKA expressing GFP infected in po dosed NMRI mouse assessed as reduction in parasitemia administered qd for 4 days measured at 24 hrs after last dose. It counts as functional. The method, boiled down:
(§1)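 P. berghei-infected mice dosed orally once daily on days 0–3, first dose 4 h postinfection, at 3, 10, 30 and 100 mg/kg/day. Red blood cell parasitemia and plasma exposure measured on day 4, 24 h after last dose; ED50 derived from dose-response; survival then monitored for 26 further days as mean survival days.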

In data set [4] the test system is Plasmodium berghei. Description: Antimalarial activity against Plasmodium berghei ANKA expressing GFP infected in NMRI mouse assessed as reduction in parasitemia at 10 mg/kg/day, po qd for 4 days measured at 24 hrs after last dose relative to control. Type of data set: functional. On the set-up: scale not given: the % may be the effect or the level left. The method, boiled down:
as §1

Data set [5] relates to Plasmodium falciparum. Description: Antimalarial activity against chloroquine, pyrimethamine, sulfadoxine and quinine-resistant Plasmodium falciparum W2. It counts as functional, organism-based.
A short description of data set [6]: Cmax in NMRI mouse at 1 mg/kg, iv and 5 mg/kg, po by LC-MS/MS analysis. It counts as ADME, organism-based. To be noted: in vivo.
The subject of data set [7] is Plasmodium falciparum. Briefly: Antimalarial activity against drug-sensitive Plasmodium falciparum NF54. Type of data set: functional, organism-based.
In data set [8] the target is T1, A-type voltage-gated potassium channel KCND3 (Homo sapiens, UniProt Q9UK17).
T1 sequence (Q9UK17 whole entry): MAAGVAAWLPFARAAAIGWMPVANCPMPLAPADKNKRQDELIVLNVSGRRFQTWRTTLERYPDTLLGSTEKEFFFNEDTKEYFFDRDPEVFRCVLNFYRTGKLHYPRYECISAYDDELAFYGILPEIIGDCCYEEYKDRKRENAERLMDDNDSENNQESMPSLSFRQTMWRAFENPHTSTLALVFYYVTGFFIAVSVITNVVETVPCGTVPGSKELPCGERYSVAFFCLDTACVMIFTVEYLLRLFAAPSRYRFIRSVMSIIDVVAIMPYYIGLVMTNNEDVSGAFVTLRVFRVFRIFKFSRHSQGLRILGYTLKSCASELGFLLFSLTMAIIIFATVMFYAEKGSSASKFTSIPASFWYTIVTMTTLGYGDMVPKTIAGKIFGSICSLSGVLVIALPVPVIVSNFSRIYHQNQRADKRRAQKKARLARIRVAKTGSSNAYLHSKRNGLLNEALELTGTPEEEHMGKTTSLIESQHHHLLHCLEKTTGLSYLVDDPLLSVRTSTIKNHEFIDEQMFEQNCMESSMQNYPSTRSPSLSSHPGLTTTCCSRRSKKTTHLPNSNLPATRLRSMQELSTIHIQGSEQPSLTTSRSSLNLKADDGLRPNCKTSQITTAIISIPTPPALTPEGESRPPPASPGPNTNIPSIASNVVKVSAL
Briefly: Inhibition of Kv4.3 channel (unknown origin).

Data set [9] has as its system Plasmodium falciparum. Briefly: Antimalarial activity against mefloquine-resistant Plasmodium falciparum TM91C235. It counts as functional, organism-based.
For another data set, the target named is T2, Cytochrome P450 1A2 (Homo sapiens, UniProt P05177).
T2 sequence (P05177 whole entry): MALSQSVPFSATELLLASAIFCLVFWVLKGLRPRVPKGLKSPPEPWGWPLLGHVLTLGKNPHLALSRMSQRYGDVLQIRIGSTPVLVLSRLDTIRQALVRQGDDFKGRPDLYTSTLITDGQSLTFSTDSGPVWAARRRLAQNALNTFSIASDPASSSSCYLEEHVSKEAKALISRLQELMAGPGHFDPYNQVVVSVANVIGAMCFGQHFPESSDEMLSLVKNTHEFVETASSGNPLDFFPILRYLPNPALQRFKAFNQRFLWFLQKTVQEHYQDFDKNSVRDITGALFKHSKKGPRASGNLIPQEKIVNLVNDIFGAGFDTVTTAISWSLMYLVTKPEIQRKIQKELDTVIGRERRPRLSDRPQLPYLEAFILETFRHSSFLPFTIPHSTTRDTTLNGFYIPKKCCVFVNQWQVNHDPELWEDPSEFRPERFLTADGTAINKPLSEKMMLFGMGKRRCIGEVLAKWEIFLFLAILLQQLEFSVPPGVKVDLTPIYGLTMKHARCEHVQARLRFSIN
Description: Inhibition of human recombinant CYP1A2 expressed in baculovirus-infected insect cells preincubated for 15 mins followed by substrate addition measured after 30 mins by luminescence assay. Type of data set: ADME. To be noted: recombinant enzyme, 0.5 h.

In a further data set the target is T3, Cytochrome P450 2B6 (Homo sapiens, UniProt P20813).
T3 sequence (P20813 whole entry): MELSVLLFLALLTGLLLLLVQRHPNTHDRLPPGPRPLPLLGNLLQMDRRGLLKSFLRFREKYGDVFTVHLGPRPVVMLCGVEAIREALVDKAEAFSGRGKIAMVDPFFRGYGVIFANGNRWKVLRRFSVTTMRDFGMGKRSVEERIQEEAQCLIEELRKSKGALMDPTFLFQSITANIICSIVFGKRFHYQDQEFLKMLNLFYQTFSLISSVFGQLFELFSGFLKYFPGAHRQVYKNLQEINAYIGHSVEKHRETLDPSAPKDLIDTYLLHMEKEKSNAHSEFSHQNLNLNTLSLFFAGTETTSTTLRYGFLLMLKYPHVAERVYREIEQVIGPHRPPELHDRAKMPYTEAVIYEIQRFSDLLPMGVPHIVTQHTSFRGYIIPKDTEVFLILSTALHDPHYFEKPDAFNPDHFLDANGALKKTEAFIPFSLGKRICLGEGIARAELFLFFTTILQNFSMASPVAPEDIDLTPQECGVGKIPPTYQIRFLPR
Description: Inhibition of human recombinant CYP2B6 expressed in baculovirus-infected insect cells preincubated for 15 mins followed by substrate addition measured after 30 mins by luminescence assay. Type of data set: ADME. As to conditions: recombinant enzyme, 0.5 h.

A short description of data set [10]: Genotoxicity in micronucleus (unknown origin) under metabolic conditions. It counts as ADME.
Data set [11] deals with Plasmodium falciparum. Briefly: Antimalarial activity against chloroquine, pyrimethamine, sulfadoxine, quinine and mefloquine-sensitive Plasmodium falciparum D6. Type of data set: functional, organism-based.
The target of another data set is T4, Cytochrome P450 2C8 (Homo sapiens, UniProt P10632).
T4 sequence (P10632 whole entry): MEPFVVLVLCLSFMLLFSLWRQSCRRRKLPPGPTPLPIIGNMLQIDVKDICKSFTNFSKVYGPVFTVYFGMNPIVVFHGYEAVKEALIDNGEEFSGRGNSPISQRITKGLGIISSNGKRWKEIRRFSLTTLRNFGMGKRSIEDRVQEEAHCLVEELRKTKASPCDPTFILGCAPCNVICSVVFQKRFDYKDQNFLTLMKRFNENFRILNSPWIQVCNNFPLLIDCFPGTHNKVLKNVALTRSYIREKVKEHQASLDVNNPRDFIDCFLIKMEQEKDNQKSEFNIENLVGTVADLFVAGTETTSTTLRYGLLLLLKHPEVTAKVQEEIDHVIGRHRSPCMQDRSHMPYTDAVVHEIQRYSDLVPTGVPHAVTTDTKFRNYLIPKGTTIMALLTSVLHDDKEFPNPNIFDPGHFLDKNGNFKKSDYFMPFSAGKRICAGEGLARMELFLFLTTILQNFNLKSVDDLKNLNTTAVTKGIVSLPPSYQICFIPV
Description: Inhibition of human recombinant CYP2C8 expressed in baculovirus-infected insect cells preincubated for 15 mins followed by substrate addition measured after 30 mins by luminescence assay. Type of data set: ADME. As to conditions: recombinant enzyme, 0.5 h.

The ED50 is the dose that gives a 50% effect, or the effect in half of the subjects. The term Cmax denotes the highest concentration seen after dosing. `OC(CNC1CCCCC1)Cn1c2ccc(Br)cc2c2cc(Br)ccc21` (racemic): the half-life in data set [1] was 15 h. The result in the data set with Plasmodium falciparum [2], in the data set on Plasmodium falciparum [5], with Plasmodium falciparum [7], with Plasmodium falciparum [9] and in the data set on Plasmodium falciparum [11] was Active. The Activity entry in the data set with Plasmodium berghei [3] was “Dose dependent effect”; in the data set with Plasmodium berghei [4], 38%; in data set [10], “Non-toxic”. The ED50 in the data set on Plasmodium berghei [3] turned out to be 11.4 mg/kg/day. Moreover, the Cmax in data set [6] is 158 ng/mL. For the same molecule, the “inhibition (INH)” value in data set [8] is listed as “Not Active”; on Cytochrome P450 1A2, “Active”; at Cytochrome P450 2B6 it was “Active”; at Cytochrome P450 2C8, “Active”.
